ChEMBL document CHEMBL1156269, “Biological and biophysical properties of the histone deacetylase inhibitor suberoylanilide hydroxamic acid are affected by the presence of short alkyl groups on the phenyl ring” (J Med Chem, 2010)
The source made the active and inactive calls. The calls are words filed in the database; no cut-off is given here.

System: Caco-2
Assay: Induction of P21WAF1 gene expression in human Caco-2 cells at 5 uM after 24 hrs by Western blotting
Type: functional, cell-based
Summary of the method: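 Caco-2 cells were plated at 3×10⁵/well one day before treatment, then exposed for 24 h at 1 or 5 μM. Cells were scraped into PBS and protein was quantified. Equal protein was run on 12% SDS-PAGE and transferred to nitrocellulose. Blots were probed with mouse anti-p21 (1/1000, milk buffer) and an HRP secondary, with chemiluminescent detection; actin served as loading check.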

How did the Activity turn out when `O=C(CCCCCCC(=O)Nc1ccccc1)NO` was run?
Its Activity is “inactive”.
